# In ChEMBL document CHEMBL1122406, “Bis(bioreductive) alkylating agents: synthesis and biological activity in a nude mouse human carcinoma model” (1983):
# Columns and labels:
# [1] = test system: EBV-positive nasopharyngeal cell line; experiment: EBV-positive nasopharyngeal cells (D98/HR1) survived at concentration of 3.0 ug/mL of compound; format: functional, human gammaherpesvirus 4
# Method in brief: (§1)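 Modified clonogenic assay in D98/HR1 cells from 3-4-day-old monolayer cultures. Drug diluted into warm McCoy's 5A medium; quinones first dissolved in dichloromethane, then diluted in 95% ethanol. Cells at 4.0 × 10^5/mL exposed for 1 h at 37 °C, washed twice, then plated in 0.3% agar CMRL 1066 medium over a 0.5% agar base, 6.7 × 10^4 cells/plate. Survival is expressed relative to control.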
# [2] = test system: EBV-positive nasopharyngeal cell line; experiment: Percent colony reduction in cell growth in EBV-positive nasopharyngeal cell lines (D98/HR1) after administration of 3.0 ug/mL dose; format: functional, human gammaherpesvirus 4
# Method in brief: (§2)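 D98/HR1 cells from 3-4-day monolayer cultures, suspended at 4.0×10^5/mL and exposed to drug for 1 h at 37 °C. Quinones dissolved in dichloromethane, diluted in 95% ethanol, then in warm McCoy's 5A. Cells washed twice, plated in agar over an agar base at 6.7×10^4 cells/plate. Colony survival expressed relative to control, as percent reduction.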
# [3] = test system: EBV-positive nasopharyngeal cell line; experiment: Percent colony reduction in cell growth in EBV-positive nasopharyngeal cell lines after administration of 0.04 ug/mL dose from experiment A; format: functional, human gammaherpesvirus 4; method in brief: as §2
# [4] = test system: EBV-positive nasopharyngeal cell line; experiment: Percent colony reduction in cell growth in EBV-positive nasopharyngeal cell lines after administration of 0.04 ug/mL dose from experiment B; format: functional, human gammaherpesvirus 4; method in brief: as §2
# [5] = test system: EBV-positive nasopharyngeal cell line; experiment: EBV-positive nasopharyngeal colony count obtained from the examination of uniform plate surface areas after a dose of 0.04 ug/mL from experiment B; format: functional, human gammaherpesvirus 4; method in brief: as §1
# [6] = test system: EBV-positive nasopharyngeal cell line; experiment: EBV-positive nasopharyngeal colony count obtained from the examination of uniform plate surface areas after a dose of 0.4 ug/mL from experiment B; format: functional, human gammaherpesvirus 4; method in brief: as §1
# [7] = test system: EBV-positive nasopharyngeal cell line; experiment: Percent colony reduction in cell growth in EBV-positive nasopharyngeal cell lines after administration of 0.4 ug/mL dose from experiment B; format: functional, human gammaherpesvirus 4; method in brief: as §2
# [8] = test system: EBV-positive nasopharyngeal cell line; experiment: EBV-positive nasopharyngeal colony count obtained from the examination of uniform plate surface areas after a dose of 0.004 ug/mL from experiment B; format: functional, human gammaherpesvirus 4; method in brief: as §1
# [9] = test system: EBV-positive nasopharyngeal cell line; experiment: EBV-positive nasopharyngeal colony count obtained from the examination of uniform plate surface areas after a dose of 0.04 ug/mL from experiment A; format: functional, human gammaherpesvirus 4; method in brief: as §1
# [10] = test system: EBV-positive nasopharyngeal cell line; experiment: Percent colony reduction in cell growth in EBV-positive nasopharyngeal cell lines after administration of 0.004 ug/mL dose from experiment B; format: functional, human gammaherpesvirus 4; method in brief: as §2
# [11] = test system: EBV-positive nasopharyngeal cell line; experiment: EBV-positive nasopharyngeal cells (D98/HR1) survived at concentration of 0.3 ug/mL of compound; format: functional, human gammaherpesvirus 4; method in brief: as §1
# [12] = test system: EBV-positive nasopharyngeal cell line; experiment: EBV-positive nasopharyngeal cells (D98/HR1) survived at concentration of 100 ug/mL of compound; format: functional, human gammaherpesvirus 4; method in brief: as §1
# [13] = test system: EBV-positive nasopharyngeal cell line; experiment: Percent colony reduction in cell growth in EBV-positive nasopharyngeal cell lines (D98/HR1) after administration of 0.3 ug/mL dose; format: functional, human gammaherpesvirus 4; method in brief: as §2
# [14] = test system: EBV-positive nasopharyngeal cell line; experiment: Percent colony reduction in cell growth in EBV-positive nasopharyngeal cell lines (D98/HR1) after administration of 100 ug/mL dose; format: functional, human gammaherpesvirus 4; method in brief: as §2
# [15] = test system: EBV-positive nasopharyngeal cell line; experiment: EBV-positive nasopharyngeal colony count obtained from the examination of uniform plate surface areas after a dose of 0.1 ug/mL; format: functional, human gammaherpesvirus 4; method in brief: as §1
# [16] = test system: Mus musculus; experiment: Base line measurement at a sample size of 4 after second week of 20 mg/kg dose administration in mice; format: functional
# Method in brief: (§3)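 Nude mice pretreated with 0.5 mL rabbit anti-mouse thymocyte serum s.c., inoculated s.c. 7 days later with 1×10^7 D98/HR1 cells in PBS, and given a second serum dose two weeks later. Dosing started at tumors ~2-3 mm diameter, daily for 14 days, then 2 weeks off. Dose per kg from daily individual weights; Klucel vehicle. Group mean tumor volume (mm3) adjusted by analysis of covariance for base line.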
# [17] = test system: EBV-positive nasopharyngeal cell line; experiment: Percent colony reduction in cell growth in EBV-positive nasopharyngeal cell lines after in vitro exposure at 1.34 ug/mL
# [18] = test system: EBV-positive nasopharyngeal cell line; experiment: EBV-positive nasopharyngeal colony count obtained from the examination of uniform plate surface areas after a dose of 0.67 ug/mL from Experiment B; format: functional, human gammaherpesvirus 4; method in brief: as §1
# [19] = test system: Mus musculus; experiment: Base line measurement at a sample size of 4 after fourth week of 20 mg/kg dose administration in mice; format: functional; method in brief: as §3
# [20] = test system: EBV-positive nasopharyngeal cell line; experiment: Percent colony reduction in cell growth in EBV-positive nasopharyngeal cell lines after administration of 0.067 ug/mL dose
# [21] = test system: EBV-positive nasopharyngeal cell line; experiment: EBV-positive nasopharyngeal colony count obtained from the examination of uniform plate surface areas after a dose of 2.68 ug/mL from Experiment B in mice; format: functional, human gammaherpesvirus 4
# [22] = test system: Mus musculus; experiment: Base line measurement at a sample size of 5 after fourth week of 5 mg/kg dose administration in mice; format: functional; method in brief: as §3
# [23] = test system: Mus musculus; experiment: Base line measurement at a sample size of 4 after first week of 20 mg/kg dose administration in mice; format: functional; method in brief: as §3
# [24] = test system: EBV-positive nasopharyngeal cell line; experiment: EBV-positive nasopharyngeal colony count obtained from the examination of uniform plate surface areas after a dose of 1.34 ug/mL from Experiment B; format: functional, human gammaherpesvirus 4; method in brief: as §1
# [25] = test system: Mus musculus; experiment: Base line measurement at a sample size of 5 after first week of 5 mg/kg dose administration in mice; format: functional; method in brief: as §3
# [26] = test system: Mus musculus; experiment: Base line measurement at a sample size of 5 after second week of 5 mg/kg dose administration in mice; format: functional; method in brief: as §3
# [27] = test system: EBV-positive nasopharyngeal cell line; experiment: EBV-positive nasopharyngeal colony count obtained from the examination of uniform plate surface areas after a dose of 0.067 ug/mL from Experiment B; format: functional, human gammaherpesvirus 4; method in brief: as §1
# [28] = test system: EBV-positive nasopharyngeal cell line; experiment: EBV-positive nasopharyngeal colony count obtained from the examination of uniform plate surface areas after a dose of 6.0 ug/mL; format: functional, human gammaherpesvirus 4; method in brief: as §1
# [29] = test system: EBV-positive nasopharyngeal cell line; experiment: Percent colony reduction in cell growth in EBV-positive nasopharyngeal cell lines after administration of 6.0 ug/mL dose; format: functional, human gammaherpesvirus 4; method in brief: as §2
# [30] = test system: EBV-positive nasopharyngeal cell line; experiment: EBV-positive nasopharyngeal colony count obtained from the examination of uniform plate surface areas after a dose of 0.67 ug/mL; format: functional, human gammaherpesvirus 4; method in brief: as §1
# [31] = test system: EBV-positive nasopharyngeal cell line; experiment: EBV-positive nasopharyngeal colony count obtained from the examination of uniform plate surface areas after a dose of 0.2 ug/mL; format: functional, human gammaherpesvirus 4; method in brief: as §1
# [32] = test system: EBV-positive nasopharyngeal cell line; experiment: EBV-positive nasopharyngeal colony count obtained from the examination of uniform plate surface areas after a dose of 2.68 ug/mL; format: functional, human gammaherpesvirus 4; method in brief: as §1
# [33] = test system: EBV-positive nasopharyngeal cell line; experiment: Percent colony reduction in cell growth in EBV-positive nasopharyngeal cell lines after administration of 0.67 ug/mL dose; format: functional, human gammaherpesvirus 4; method in brief: as §2
# [34] = test system: EBV-positive nasopharyngeal cell line; experiment: Percent colony reduction in cell growth in EBV-positive nasopharyngeal cell lines after administration of 6.28 ug/mL dose; format: functional, human gammaherpesvirus 4; conditions: in the assay text read “2.68 ug/mL” for “6.28 ug/mL”; method in brief: as §2
# [35] = test system: EBV-positive nasopharyngeal cell line; experiment: EBV-positive nasopharyngeal colony count obtained from the examination of uniform plate surface areas after a dose of 1.34 ug/mL; format: functional, human gammaherpesvirus 4; method in brief: as §1
# [36] = test system: Mus musculus; experiment: Base line measurement at a sample size of 5 after second week of 5 mg/kg dose administration; format: functional; method in brief: as §3
# [37] = test system: Mus musculus; experiment: Base line measurement at a sample size of 3 after first week of 20 mg/kg dose administration; format: functional; method in brief: as §3
# [38] = test system: Mus musculus; experiment: Base line measurement at a sample size of 3 after second week of 20 mg/kg dose administration; format: functional; method in brief: as §3
# [39] = test system: EBV-positive nasopharyngeal cell line; experiment: Percent colony reduction in cell growth in EBV-positive nasopharyngeal cell lines after administration of 1.34 ug/mL dose; format: functional, human gammaherpesvirus 4; method in brief: as §2
# [40] = test system: Mus musculus; experiment: Base line measurement at a sample size of 5 after fourth week of 5 mg/kg dose administration; format: functional; method in brief: as §3
# [41] = test system: Mus musculus; experiment: Base line measurement at a sample size of 5 after first week of 5 mg/kg dose administration; format: functional; method in brief: as §3
# [42] = test system: Mus musculus; experiment: Base line measurement at a sample size of 3 after fourth week of 20 mg/kg dose administration; format: functional; method in brief: as §3
# [43] = test system: EBV-positive nasopharyngeal cell line; experiment: Percent colony reduction in cell growth in EBV-positive nasopharyngeal cell lines after administration of 0.2 ug/mL dose; format: functional, human gammaherpesvirus 4; method in brief: as §2
# [44] = test system: EBV-positive nasopharyngeal cell line; experiment: EBV-positive nasopharyngeal colony count obtained from the examination of uniform plate surface areas after a dose of 10 ug/mL; format: functional, cell-based; conditions: human gammaherpesvirus 4; method in brief: as §1
# [45] = test system: EBV-positive nasopharyngeal cell line; experiment: Percent colony reduction in cell growth in EBV-positive nasopharyngeal cell lines after administration of 10 ug/mL dose; format: functional, cell-based; conditions: human gammaherpesvirus 4; method in brief: as §2
compound,measurement,setting,value
COc1cc([C@@H]2c3cc4c(cc3[C@@H](O[C@@H]3O[C@@H]5CO[C@@H](C)O[C@H]5[C@H](O)[C@H]3O)[C@H]3COC(=O)[C@H]23)OCO4)cc(OC)c1O [ETOPOSIDE],Survival,[1],0.3
same,Reduction,[2],70%
COc1cccc2c1C(=O)c1c(O)c3c(c(O)c1C2=O)C[C@@](O)(C(=O)CO)C[C@@H]3O[C@H]1C[C@H](N)[C@H](O)[C@H](C)O1 [DOXORUBICIN],Reduction,[3],63%
same,Reduction,[4],82%
same,Survival,[5],0.18
same,Survival,[6],<0.1
same,Reduction,[7],>99%
same,Survival,[8],0.69
same,Survival,[9],0.37
same,Reduction,[10],31%
CN(Cc1cnc2nc(N)nc(N)c2n1)c1ccc(C(=O)N[C@@H](CCC(=O)O)C(=O)O)cc1 [METHOTREXATE],Survival,[11],0.4
same,Survival,[12],<0.01
same,Reduction,[13],60%
same,Reduction,[14],>99%
O=C1c2c(O)ccc(O)c2C(=O)c2c(NCCNCCO)ccc(NCCNCCO)c21 [MITOXANTRONE],Survival,[15],0.33
CC(=O)OCC1=CC(=O)C=C(CCC2=CC(=O)C=C(COC(C)=O)C2=O)C1=O,Baseline,[16],94.83
same,Reduction,[17],-19%
same,Survival,[18],1.34
same,Baseline,[19],360.23
same,Reduction,[20],30%
same,Survival,[21],1.35
same,Baseline,[22],358.79
same,Baseline,[23],34.53
same,Survival,[24],1.19
same,Baseline,[25],69.66
same,Baseline,[26],162.76
same,Survival,[27],0.7
CC[C@]1(O)C[C@@H]2CN(CCc3c([nH]c4ccccc34)[C@@](C(=O)OC)(c3cc4c(cc3OC)N(C)[C@H]3[C@@](O)(C(=O)OC)[C@H](OC(C)=O)[C@]5(CC)C=CCN6CC[C@]43[C@@H]65)C2)C1 [VINBLASTINE],Survival,[28],<0.01
same,Reduction,[29],>99%
O=C1C=C(CBr)C(=O)C(CCC2=CC(=O)C=C(CBr)C2=O)=C1,Survival,[30],0.81
same,Survival,[31],1
same,Survival,[32],0.91
same,Reduction,[33],19%
same,Reduction,[34],9%
same,Survival,[35],0.77
same,Baseline,[36],43.2
same,Baseline,[37],12.54
same,Baseline,[38],17.52
same,Reduction,[39],23%
same,Baseline,[40],137.03
same,Baseline,[41],22.32
same,Baseline,[42],29.69
same,Reduction,[43],0%
CISPLATIN,Survival,[31]; human gammaherpesvirus 4,0.4
same,Survival,[44],0.03
same,Reduction,[45],97%
same,Reduction,[43]; human gammaherpesvirus 4,60%
